Laboratory results taken from publication PMC2643122 (Molecular Microbiology, 2008).
Entries after “also recorded” stand apart in the source; their conditions may differ. Where no end group is shown, it is not given here.

What was measured:
Candida albicans = conditions: cited from earlier work
C. albicans [1] = assay: Candidacidal assay of Hst 5; format: cell-based, Candida albicans
Method in brief: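 Strains (integrated at RP10 in ssa2Δ background) grown overnight in YPD with uridine 50 μg ml−1 at 30°C, washed twice in 10 mM NaPB, resuspended to 10^6 cells ml−1. Exposed to 15 μM Hst 5, 1 h, 30°C, 250 r.p.m. Diluted, 500 cells plated on YPD agar, 48 h room temperature. Percent death versus buffer-only cells. Three independent transformants per mutant; each assay repeated ≥3 times.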

rSsa2p [2] = molecular target: T1, rSsa2p (Candida albicans, UniProt P46587); assay: Limited thermolysin proteolysis of cross-linked rSsa2p–BHst 5 complexes; format: binding; conditions: thermolysin 5 μg ml^−1, 30°C, 1 h; silver-stained 15% SDS-PAGE
yeast cells = conditions: ref Koshlukova et al., 2000; Vylkova et al., 2007; cited from earlier work
C. albicans Ssa2p = conditions: ref Li et al., 2006; cited from earlier work
[3] = ref Li et al., 2006; cited from earlier work
human tissues = conditions: discussion statement without its own reference; cited from earlier work
C. albicans [4] = assay: Hst 5 translocation assay; format: cell-based, Candida albicans
Method in brief: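 Early log-phase cells (1 × 10^8) were washed twice and suspended in 1 ml 10 mM NaPB, then given biotinylated Hst 5 (15 μM final) for 30 min at room temperature. Washed cells were pelleted at 3 300 g, 4°C, glass-bead disrupted and spun 15 700 g, 10 min. Cytosolic protein (10 μg) was separated by 16% Tricine SDS-PAGE, blotted with streptavidin-HRP, detected by ECL and quantified densitometrically. Means ± standard errors of triplicate independent assays.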

rSsa2p [5] = molecular target: T1, rSsa2p; assay: FPLC gel filtration determination of dissociation constants; format: binding
DnaK = conditions: 2001, cited from earlier work; for binding by bacterial DnaK related to uptake and killing: ref Kragol et al.

T1 sequence (P46587 whole entry): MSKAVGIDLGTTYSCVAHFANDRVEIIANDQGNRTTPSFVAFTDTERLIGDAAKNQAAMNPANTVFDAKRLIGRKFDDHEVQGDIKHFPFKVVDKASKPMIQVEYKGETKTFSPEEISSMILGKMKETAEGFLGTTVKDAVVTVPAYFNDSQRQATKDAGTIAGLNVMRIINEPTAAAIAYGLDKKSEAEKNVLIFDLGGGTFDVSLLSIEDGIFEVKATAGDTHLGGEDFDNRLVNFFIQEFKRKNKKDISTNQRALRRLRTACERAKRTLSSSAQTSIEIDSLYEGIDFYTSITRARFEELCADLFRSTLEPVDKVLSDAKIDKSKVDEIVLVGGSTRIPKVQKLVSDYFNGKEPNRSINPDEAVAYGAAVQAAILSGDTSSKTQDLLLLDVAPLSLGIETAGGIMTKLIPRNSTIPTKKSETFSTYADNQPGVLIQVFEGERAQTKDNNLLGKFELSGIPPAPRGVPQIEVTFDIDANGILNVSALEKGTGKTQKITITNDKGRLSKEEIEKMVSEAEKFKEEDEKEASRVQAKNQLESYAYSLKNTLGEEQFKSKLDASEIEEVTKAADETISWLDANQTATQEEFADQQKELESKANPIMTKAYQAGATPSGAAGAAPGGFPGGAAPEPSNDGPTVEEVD

For human β defensin 2, the “killing of candidal cells via uptake mechanism involving Ssa proteins” value (Candida albicans; ref Vylkova et al., 2006) is listed as “can kill candidal cells”.

For `C[C@H](NC(=O)[C@H](Cc1cnc[nH]1)NC(=O)[C@H](CO)NC(=O)[C@@H](N)CC(=O)O)C(=O)N[C@@H](CCCCN)C(=O)N[C@@H](CCCNC(=N)N)C(=O)N[C@@H](Cc1cnc[nH]1)C(=O)N[C@@H](Cc1cnc[nH]1)C(=O)NCC(=O)N[C@@H](Cc1ccc(O)cc1)C(=O)N[C@@H](CCCCN)C(=O)N[C@@H](CCCNC(=N)N)C(=O)N[C@@H](CCCCN)C(=O)N[C@@H](Cc1ccccc1)C(=O)N[C@@H](Cc1cnc[nH]1)C(=O)N[C@@H](CCC(=O)O)C(=O)N[C@@H](CCCCN)C(=O)N[C@@H](Cc1cnc[nH]1)C(=O)N[C@@H](Cc1cnc[nH]1)C(=O)N[C@@H](CO)C(=O)N[C@@H](Cc1cnc[nH]1)C(=O)N[C@@H](CCCNC(=N)N)C(=O)NCC(=O)N[C@@H](Cc1ccc(O)cc1)C(=O)O` [Hst 5, Histatin 5], the “resistance of SSA1 knockouts to Hst 5” value (Candida albicans; SSA1 knockout, ref Li et al., 2006) is given as “only mildly resistant”, the “intracellular uptake and killing in C. albicans SSA2 deletion mutants” value (Candida albicans; SSA2 deletion, ref Li et al., 2006) is given as “significantly reduced” and the “fungicidal activity for Candida albicans and other fungal pathogens” value (Candida albicans; associated with oral candidiasis, background statement without its own reference) is given as “strongly fungicidal”. For the same compound, the “inhibition of Hst 5 killing by drugs blocking endocytosis” value (Candida albicans; pre-treatment of cells, ref Zhu et al., 2006) was “inhibited by pre-treatment of cells with drugs blocking endocytosis”, the salt sensitivity (Candida albicans; ref Dong et al., 2003, Jang et al., 2008) was “salt sensitive” and the “reduction in cellular killing, Ssa2 150−156 mutant strain” value (C. albicans [1]; P1 mutant Ssa2(150−156A3) as printed, 15 μM Hst 5, 1 h at 30°C) was “approximately 20%”. For the same compound, the “loss of killing function, Ssa2(150−156A4) strain” value (C. albicans [1]; P1 mutant, result in words, 15 μM Hst 5, 1 h at 30°C) was “mild to moderate loss of function”, the “killing, Ssa2(334−338A3) strain” value (C. albicans [1]; T2 mutant with defective cell wall secretion of Ssa2p, 15 μM Hst 5, 1 h at 30°C) was “reduced Hst 5 translocation and killing to levels of the ssa2Δ knockout; also recorded: significant loss of cytotoxic and transport functions” and the “killing, Ssa2(131−135A3) strain” value (C. albicans [1]; downstream T1 mutant, 15 μM Hst 5, 1 h at 30°C) was “reduced, but did not prevent Hst 5 killing and intracellular uptake; also recorded: mild to moderate loss of function”. For the same compound, the “effect of mutations within Ssa2(342–355) on killing” value (C. albicans [1]; spot 32 region, data not shown) was “did not alter Hst 5 killing or translocation”, the “effect of binding on thermolysin digestion sites of rSsa2p” value (rSsa2p [2]) was “substantially alters available thermolysin digestion sites exposed for enzymatic cleavage” and the “selective leakage of intracellular ions and ATP” value (yeast cells) was “induces selective leakage of intracellular ions and ATP from yeast cells”. The “association with Ssa2p compared with Ssa1p” value (C. albicans Ssa2p) was “stronger association”, the self-aggregation [3] was “high propensity for self-aggregation” and the “toxicity to human tissues” value (human tissues) was “without being toxic to human tissues”. The “time course of translocation” value (C. albicans [4]; BHst 5 15 μM, NaPB, room temperature) was “Translocation happens very rapidly following only 5 min incubation; also recorded: the majority of Hst 5 is translocated intracellularly after 30 min”, the “reduction in Hst 5 translocation, Ssa2 150−156 mutant strain” value (C. albicans [4]; P1 mutant Ssa2(150−156A3) as printed, BHst 5 15 μM) was “approximately 20%” and the “intracellular translocation, Ssa2(334−338A3) strain” value (C. albicans [4]; T2 mutant with defective cell wall secretion of Ssa2p, BHst 5 15 μM) was “reduced Hst 5 translocation and killing to levels of the ssa2Δ knockout”. The “intracellular translocation, Ssa2(131−135A3) strain” value (C. albicans [4]; downstream T1 mutant, BHst 5 15 μM) was “reduced, but did not prevent Hst 5 killing and intracellular uptake”, the “effect of mutations within Ssa2(342–355) on translocation” value (C. albicans [4]; spot 32 region, data not shown) was “did not alter Hst 5 killing or translocation” and the “uptake in Ssa2p deletion mutants” value (C. albicans [4]; ssa2Δ) was “reduced but measurable uptake”. For the same compound, the “competition for nucleotide binding sites in Ssa2p” value (rSsa2p [5]; gel filtration with ATP or ADP) was “does not compete for nucleotide binding sites in Ssa2p” and the “fold improvement of binding affinity by nucleotides” value (rSsa2p [5]; presence of nucleotides, gel filtration) was 10 -fold.

For “drosocin: cationic antimicrobial peptide (GKPRPYSPRPTSHPRPIRV; ends and bridges not checked; UniProt P36193 22-40, looked up)”, the “binding by bacterial DnaK related to uptake and killing” value (DnaK) is listed as “shown to be related to their intracellular uptake and killing functions”.

In the case of “pyrrhocoricin: cationic antimicrobial peptide (VDKGSYLPRPTPPRPIYNRN; ends and bridges not checked; UniProt P37362 1-20, looked up)”, the “binding by bacterial DnaK related to uptake and killing” value (DnaK) is given as “shown to be related to their intracellular uptake and killing functions” and the “probable interaction site on DnaK” value (DnaK; ref Otvos et al., 2000, Kragol et al.) is given as “C-terminal variable region of the lid domain outside the conventional peptide binding region”.
